In ChEMBL document CHEMBL3259728, “Design, synthesis and biological evaluation of some novel substituted quinazolines as antitumor agents” (2014):

Columns and labels:
Assay type in all cases: functional
[1] = Growth inhibition of human UO31 cells assessed as cell growth at 10^-7 M after 48 hrs by SRB assay; conditions: UO-31, 48 h, read-out: Activity
SN12C = assay: Growth inhibition of human SN12C cells assessed as cell growth at 10^-6 M after 48 hrs by SRB assay; conditions: read-out: Activity
PC-3 = assay: Cytotoxicity against human PC3 cells after 48 hrs by SRB assay; conditions: PC-3, 48 h
In short: (§1)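 NCI 60-cell-line panel of human tumour lines from nine cancer types. Continuous 48 h exposure at five 10-fold dilutions from 10^-4 to 10^-8 M, with 5-FU as positive control. SRB protein stain read spectrophotometrically at time zero, untreated control and each concentration. GI50, TGI and LC50 were derived from the [(Ti−Tz)/(C−Tz)]×100 growth relations, and out-of-range values are given as > or < the tested limits.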

RPMI-8226 = assay: Cytotoxicity against human RPMI8226 cells after 48 hrs by SRB assay; conditions: RPMI-8226, 48 h; in short: as §1
HCT-116 [2] = assay: Growth inhibition of human HCT116 cells assessed as cell growth at 10^-4 M after 48 hrs by SRB assay; conditions: HCT-116, 48 h, read-out: Activity
HCT-116 [3] = assay: Growth inhibition of human HCT116 cells assessed as cell growth at 10^-8 M after 48 hrs by SRB assay; conditions: HCT-116, 48 h, read-out: Activity
NCI-H322M [4] = assay: Cytotoxicity against human NCI-H322M cells after 48 hrs by SRB assay; in short: as §1
K562 = assay: Growth inhibition of human K562 cells assessed as cell growth at 10^-4 M after 48 hrs by SRB assay; conditions: K562, 48 h, read-out: Activity
SK-MEL-28 = assay: Cytotoxicity against human SK-MEL-28 cells after 48 hrs by SRB assay; conditions: SK-MEL-28, 48 h; in short: as §1
SNB-75 = assay: Growth inhibition of human SNB75 cells assessed as cell growth at 10^-8 M after 48 hrs by SRB assay; conditions: SNB-75, 48 h, read-out: Activity
[5] = Growth inhibition of human EKVX cells assessed as cell growth at 10^-5 M after 48 hrs by SRB assay; conditions: read-out: Activity
SW-620 = assay: Growth inhibition of human SW620 cells assessed as cell growth at 10^-4 M after 48 hrs by SRB assay; conditions: SW-620, 48 h, read-out: Activity
NCI-H23 = assay: Growth inhibition of human NCI-H23 cells assessed as cell growth at 10^-7 M after 48 hrs by SRB assay; conditions: NCI-H23, 48 h, read-out: Activity
MDA-MB-435 = assay: Growth inhibition of human MDA-MB-435 cells assessed as cell growth at 10^-8 M after 48 hrs by SRB assay; conditions: MDA-MB-435, 48 h, read-out: Activity
[6] = Growth inhibition of human UACC62 cells assessed as cell growth at 10^-7 M after 48 hrs by SRB assay; conditions: UACC-62, 48 h, read-out: Activity
[7] = Growth inhibition of human OVCAR3 cells assessed as cell growth at 10^-5 M after 48 hrs by SRB assay; conditions: OVCAR-3, 48 h, read-out: Activity
786-0 = assay: Growth inhibition of human 786-0 cells assessed as cell growth at 10^-6 M after 48 hrs by SRB assay; conditions: 786-0, 48 h, read-out: Activity
In short: (§2)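 Five-dose NCI panel protocol. Each dose (10^-4 to 10^-8 M, 10-fold steps) was given as 48 h continuous exposure, and protein was measured by SRB staining. Percentage growth at each level is [(Ti−Tz)/(C−Tz)]×100, where Tz is time-zero absorbance and C is untreated control.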

LOX IMVI = assay: Cytotoxicity against human LOXIMVI cells after 48 hrs by SRB assay; in short: as §1
SR = assay: Growth inhibition of human SR cells assessed as cell growth at 10^-6 M after 48 hrs by SRB assay; conditions: read-out: Activity
SK-OV-3 = assay: Growth inhibition of human SKOV3 cells assessed as cell growth at 10^-7 M after 48 hrs by SRB assay; conditions: SK-OV-3, 48 h, read-out: Activity
NCI-H322M [8] = assay: Growth inhibition of human NCI-H322M cells assessed as cell growth at 10^-6 M after 48 hrs by SRB assay; conditions: read-out: Activity
[9] = Cytotoxicity against human OVCAR3 cells after 48 hrs by SRB assay; conditions: OVCAR-3, 48 h; in short: as §1
[10] = Growth inhibition of human MOLT4 cells assessed as cell growth at 10^-7 M after 48 hrs by SRB assay; conditions: MOLT-4, 48 h, read-out: Activity
SK-MEL-5 = assay: Growth inhibition of human SK-MEL-5 cells assessed as cell growth at 10^-7 M after 48 hrs by SRB assay; conditions: SK-MEL-5, 48 h, read-out: Activity
[11] = Growth inhibition of human Hs578T cells assessed as cell growth at 10^-4 M after 48 hrs by SRB assay; conditions: Hs-578T, read-out: Activity
ACHN = assay: Growth inhibition of human ACHN cells assessed as cell growth at 10^-5 M after 48 hrs by SRB assay; conditions: read-out: Activity; in short: as §2
[12] = Growth inhibition of human UO31 cells assessed as cell growth at 10^-5 M after 48 hrs by SRB assay; conditions: UO-31, 48 h, read-out: Activity
[13] = Cytotoxicity against human HCT15 cells after 48 hrs by SRB assay; conditions: HCT-15, 48 h; in short: as §1
HOP-62 = assay: Growth inhibition of human HOP62 cells assessed as cell growth at 10^-7 M after 48 hrs by SRB assay; conditions: HOP-62, 48 h, read-out: Activity
[14] = read-out: LC50 (the source's name)
[15] = read-out: pLC50 (the source's name) (converted)

## Cc1ccc(-c2nc3ccc(Cl)cc3c(=O)n2/N=C/c2ccccc2)cc1
[1]
  growth at 0.1 µM: 60%
SN12C
  growth at 1 µM: 91%
PC-3; read-out: GI50
  GI50: 83 µM
PC-3; [14]
  CC50: > 100 µM
PC-3; read-out: TGI
  TGI: > 100 µM
PC-3; read-out: pGI50 (converted)
  GI50: 83.2 µM
PC-3; [15]
  CC50: > 100 µM
PC-3; read-out: pTGI
  TGI: > 100 µM
RPMI-8226; read-out: GI50
  GI50: > 100 µM
RPMI-8226; [14]
  CC50: > 100 µM
RPMI-8226; read-out: TGI
  TGI: > 100 µM
RPMI-8226; read-out: pGI50 (converted)
  GI50: > 100 µM
RPMI-8226; [15]
  CC50: > 100 µM
RPMI-8226; read-out: pTGI
  TGI: > 100 µM
HCT-116 [2]
  growth at 100 µM: 21%
HCT-116 [3]
  growth at 0.01 µM: 100%
NCI-H322M [4]; read-out: GI50
  GI50: 17.4 µM
NCI-H322M [4]; read-out: LC50
  LC50: > 100 µM
NCI-H322M [4]; read-out: TGI
  TGI: > 100 µM
NCI-H322M [4]; read-out: pGI50 (converted)
  GI50: 17.4 µM
NCI-H322M [4]; read-out: pLC50 (converted)
  LC50: > 100 µM
NCI-H322M [4]; read-out: pTGI
  TGI: > 100 µM
K562
  growth at 100 µM: 59%
SK-MEL-28; read-out: GI50
  GI50: 20.6 µM
SK-MEL-28; [14]
  CC50: > 100 µM
SK-MEL-28; read-out: TGI
  TGI: > 100 µM
SK-MEL-28; read-out: pGI50 (converted)
  GI50: 20.4 µM
SK-MEL-28; [15]
  CC50: > 100 µM
SK-MEL-28; read-out: pTGI
  TGI: > 100 µM
SNB-75
  growth at 0.01 µM: 87%
[5]
  growth at 10 µM: 34%
SW-620
  growth at 100 µM: 52%
NCI-H23
  growth at 0.1 µM: 89%
MDA-MB-435
  growth at 0.01 µM: 98%
[6]
  growth at 0.1 µM: 88%
[7]
  growth at 10 µM: 34%
786-0
  growth at 1 µM: 90%
LOX IMVI; read-out: GI50
  GI50: 70.1 µM
LOX IMVI; [14]
  CC50: > 100 µM
LOX IMVI; read-out: TGI
  TGI: > 100 µM
LOX IMVI; read-out: pGI50 (converted)
  GI50: 70.8 µM
LOX IMVI; [15]
  CC50: > 100 µM
LOX IMVI; read-out: pTGI
  TGI: > 100 µM
SR
  growth at 1 µM: 52%
SK-OV-3
  growth at 0.1 µM: 97%
NCI-H322M [8]
  growth at 1 µM: 82%
[9]; read-out: GI50
  GI50: 5.44 µM
[9]; [14]
  CC50: > 100 µM
[9]; read-out: TGI
  TGI: > 100 µM
[9]; read-out: pGI50 (converted)
  GI50: 5.5 µM
[9]; [15]
  CC50: > 100 µM
[9]; read-out: pTGI
  TGI: > 100 µM
[10]
  growth at 0.1 µM: 96%
SK-MEL-5
  growth at 0.1 µM: 92%
[11]
  growth at 100 µM: -9%
ACHN
  growth at 10 µM: 10%
[12]
  growth at 10 µM: 42%
[13]; read-out: GI50
  GI50: > 100 µM
[13]; [14]
  CC50: > 100 µM
[13]; read-out: TGI
  TGI: > 100 µM
[13]; read-out: pGI50 (converted)
  GI50: > 100 µM
[13]; [15]
  CC50: > 100 µM
[13]; read-out: pTGI
  TGI: > 100 µM
HOP-62
  growth at 0.1 µM: 89%
